Source: ChEMBL document CHEMBL1811814, “Synthesis and evaluation of indole, pyrazole, chromone and pyrimidine based conjugates for tumor growth inhibitory activities--development of highly efficacious cytotoxic agents” (Eur J Med Chem, 2010)

Assays:
Assay type in all cases: functional
HCT-15 = assay: Growth inhibition of human HCT15 cells
HT-29 [1] = assay: Growth inhibition of human HT-29 cells
SF-268 [2] = assay: Growth inhibition of human SF268 cells
SF-539 = assay: Growth inhibition of human SF539 cells
SNB-75 [3] = assay: Growth inhibition of human SNB75 cells
SK-MEL-2 [4] = assay: Growth inhibition of human SK-MEL-2 cells
SK-MEL-5 = assay: Growth inhibition of human SK-MEL-5 cells
UACC-257 = assay: Growth inhibition of human UACC257 cells
UACC-62 [5] = assay: Growth inhibition of human UACC62 cells
IGROV-1 [6] = assay: Growth inhibition of human IGROV1 cells
Outline: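 Follow-up panel testing at five concentrations (10^-4, 10^-5, 10^-6, 10^-7 and 10^-8 M) across the 60 human tumor cell lines. GI50 was obtained for each line from the concentration-response data, with the panel average GI50 also reported.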

OVCAR-3 = assay: Growth inhibition of human OVCAR3 cells
OVCAR-4 = assay: Growth inhibition of human OVCAR4 cells
SK-OV-3 = assay: Growth inhibition of human SKOV3 cells
786-0 [7] = assay: Growth inhibition of human 786-0 cells
ACHN = assay: Growth inhibition of human ACHN cells
[8] = Growth inhibition of human Hs 578T cells
BT-549 [9] = assay: Growth inhibition of human BT549 cells
T47D = assay: Growth inhibition of human T47D cells
HL-60(TB) = assay: Growth inhibition of human HL-60(TB) cells assessed tumor cell growth at 10^-5 M; parameters: scale not given: the % may be the effect or the level left
Outline: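 HL-60(TB), part of the 60-line panel, tested at a single concentration of 10^-5 M. The read-out is percent tumor cell growth relative to untreated growth.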

K562 = assay: Growth inhibition of human K562 cells assessed tumor cell growth at 10^-5 M; parameters: scale not given: the % may be the effect or the level left
Outline: (§1)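 NCI 60-human-tumor-cell-line panel screen. Each compound was tested at a single concentration of 10^-5 M, and percent growth of tumor cells was recorded for each cell line. Growth inhibition was expressed from these percent-growth values.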

[10] = Growth inhibition of human […] cells assessed tumor cell growth at 10^-5 M; parameters: scale not given: the % may be the effect or the level left; outline: as §1
NCI-H226 [11] = assay: Growth inhibition of human NCI-H226 cells assessed tumor cell growth at 10^-5 M; parameters: scale not given: the % may be the effect or the level left; outline: as §1
NCI-H23 [12] = assay: Growth inhibition of human NCI-H23 cells assessed tumor cell growth at 10^-5 M; parameters: scale not given: the % may be the effect or the level left; outline: as §1
NCI-H322M [13] = assay: Growth inhibition of human NCI-H322M cells assessed tumor cell growth at 10^-5 M; parameters: scale not given: the % may be the effect or the level left; outline: as §1
NCI-H522 = assay: Growth inhibition of human NCI-H522 cells assessed tumor cell growth at 10^-5 M; parameters: scale not given: the % may be the effect or the level left; outline: as §1
COLO 205 = assay: Growth inhibition of human COLO205 cells assessed tumor cell growth at 10^-5 M; parameters: scale not given: the % may be the effect or the level left; outline: as §1
HCC 2998 = assay: Growth inhibition of human HCC2998 cells assessed tumor cell growth at 10^-5 M; parameters: scale not given: the % may be the effect or the level left; outline: as §1
HT-29 [14] = assay: Growth inhibition of human HT-29 cells assessed tumor cell growth at 10^-5 M; parameters: scale not given: the % may be the effect or the level left; outline: as §1
SW-620 = assay: Growth inhibition of human SW620 cells assessed tumor cell growth at 10^-5 M; parameters: scale not given: the % may be the effect or the level left
Outline: (§2)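 Single-dose screen at 10^-5 M across the 60 human tumor cell line panel, run to NCI standards. The value is the percent growth of each cell line in the presence of compound. Compounds active at this dose moved on to five-concentration testing (10^-4 to 10^-8 M).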

SF-268 [15] = assay: Growth inhibition of human SF268 cells assessed tumor cell growth at 10^-5 M; parameters: scale not given: the % may be the effect or the level left; outline: as §1
SNB-19 = assay: Growth inhibition of human SNB19 cells assessed tumor cell growth at 10^-5 M; parameters: scale not given: the % may be the effect or the level left; outline: as §2
SNB-75 [16] = assay: Growth inhibition of human SNB75 cells assessed tumor cell growth at 10^-5 M; parameters: scale not given: the % may be the effect or the level left; outline: as §2
M14 = assay: Growth inhibition of human M14 cells assessed tumor cell growth at 10^-5 M; parameters: scale not given: the % may be the effect or the level left; outline: as §1
MDA-MB-435 = assay: Growth inhibition of human MDA-MB-435 cells assessed tumor cell growth at 10^-5 M; parameters: scale not given: the % may be the effect or the level left; outline: as §1
SK-MEL-2 [17] = assay: Growth inhibition of human SK-MEL-2 cells assessed tumor cell growth at 10^-5 M; parameters: scale not given: the % may be the effect or the level left; outline: as §1
UACC-62 [18] = assay: Growth inhibition of human UACC62 cells assessed tumor cell growth at 10^-5 M; parameters: scale not given: the % may be the effect or the level left; outline: as §2
IGROV-1 [19] = assay: Growth inhibition of human IGROV1 cells assessed tumor cell growth at 10^-5 M; parameters: scale not given: the % may be the effect or the level left; outline: as §1
OVCAR-5 = assay: Growth inhibition of human OVCAR5 cells assessed tumor cell growth at 10^-5 M; parameters: scale not given: the % may be the effect or the level left; outline: as §1
786-0 [20] = assay: Growth inhibition of human 786-0 cells assessed tumor cell growth at 10^-5 M; parameters: scale not given: the % may be the effect or the level left; outline: as §1
TK-10 = assay: Growth inhibition of human TK10 cells assessed tumor cell growth at 10^-5 M; parameters: scale not given: the % may be the effect or the level left; outline: as §2
MDA-MB-231 = assay: Growth inhibition of human MDA-MB-231 cells assessed tumor cell growth at 10^-5 M; parameters: scale not given: the % may be the effect or the level left; outline: as §1
[21] = Growth inhibition of human Hs 578T cells assessed tumor cell growth at 10^-5 M; parameters: scale not given: the % may be the effect or the level left; outline: as §1
BT-549 [22] = assay: Growth inhibition of human BT549 cells assessed tumor cell growth at 10^-5 M; parameters: scale not given: the % may be the effect or the level left; outline: as §1
CCRF-CEM = assay: Growth inhibition of human CCRF-CEM cells
MOLT-4 = assay: Growth inhibition of human MOLT4 cells
A549 = assay: Growth inhibition of human A549 cells
HOP-62 = assay: Growth inhibition of human HOP62 cells
NCI-H226 [23] = assay: Growth inhibition of human NCI-H226 cells
NCI-H23 [24] = assay: Growth inhibition of human NCI-H23 cells
NCI-H322M [25] = assay: Growth inhibition of human NCI-H322M cells
[26] = read-out: LC50 (the source's name)

Structure (SMILES): O=C1/C(=C\c2ccccn2)c2ccccc2N1c1c(Cl)cccc1Cl
- GI50 (HCT-15): 2 µM
- CC50 (HCT-15; [26]): 28.8 µM
- GI50 (HT-29 [1]): 2.1 µM
- CC50 (HT-29 [1]; [26]): 9.1 µM
- GI50 (SF-268 [2]): 3.6 µM
- CC50 (SF-268 [2]; [26]): 40.7 µM
- GI50 (SF-539): 2.4 µM
- CC50 (SF-539; [26]): > 100 µM
- GI50 (SNB-75 [3]): 1.4 µM
- CC50 (SNB-75 [3]; [26]): 32.3 µM
- GI50 (SK-MEL-2 [4]): 2.3 µM
- CC50 (SK-MEL-2 [4]; [26]): 24.5 µM
- GI50 (SK-MEL-5): 1.6 µM
- CC50 (SK-MEL-5; [26]): 5.7 µM
- GI50 (UACC-257): 1.7 µM
- CC50 (UACC-257; [26]): 18.2 µM
- GI50 (UACC-62 [5]): 1.6 µM
- CC50 (UACC-62 [5]; [26]): 6.9 µM
- GI50 (IGROV-1 [6]): 1.7 µM
- GI50 (OVCAR-3): 1.7 µM
- CC50 (OVCAR-3; [26]): 6.9 µM
- GI50 (OVCAR-4): 3.7 µM
- CC50 (OVCAR-4; [26]): > 100 µM
- GI50 (SK-OV-3): 3.4 µM
- CC50 (SK-OV-3; [26]): 74.1 µM
- GI50 (786-0 [7]): 1.9 µM
- CC50 (786-0 [7]; [26]): 6.6 µM
- GI50 (ACHN): 1.8 µM
- CC50 (ACHN; [26]): 7.2 µM
- GI50 [8]: 5.6 µM
- CC50 [8, 26]: > 100 µM
- GI50 (BT-549 [9]): 2.4 µM
- CC50 (BT-549 [9]; [26]): 23.4 µM
- GI50 (T47D): 2.3 µM
- CC50 (T47D; [26]): > 100 µM
- Activity (HL-60(TB)): 1.39%
- Activity (K562): 9.42%
- Activity [10]: -12.52%
- Activity (NCI-H226 [11]): 25.22%
- Activity (NCI-H23 [12]): 12.97%
- Activity (NCI-H322M [13]): 61.39%
- Activity (NCI-H522): 36.79%
- Activity (COLO 205): -1.34%
- Activity (HCC 2998): -82.08%
- Activity (HT-29 [14]): 10.75%
- Activity (SW-620): -56.9%
- Activity (SF-268 [15]): 7.81%
- Activity (SNB-19): 34.85%
- Activity (SNB-75 [16]): -17.92%
- Activity (M14): -43.6%
- Activity (MDA-MB-435): -5.05%
- Activity (SK-MEL-2 [17]): 48.8%
- Activity (UACC-62 [18]): 24.91%
- Activity (IGROV-1 [19]): 8.25%
- Activity (OVCAR-5): 122.39%
- Activity (786-0 [20]): -81.44%
- Activity (TK-10): 52%
- Activity (MDA-MB-231): 15.7%
- Activity [21]: 22.94%
- Activity (BT-549 [22]): -17.72%
- GI50 (CCRF-CEM): 3.2 µM
- CC50 (CCRF-CEM; [26]): > 100 µM
- GI50 (MOLT-4): 4.4 µM
- LC50 (MOLT-4): > 100 µM
- GI50 (A549): 1.9 µM
- CC50 (A549; [26]): 43.6 µM
- GI50 (HOP-62): 2.3 µM
- CC50 (HOP-62; [26]): 89.1 µM
- GI50 (NCI-H226 [23]): 0.01 µM
- CC50 (NCI-H226 [23]; [26]): 9.1 µM
- GI50 (NCI-H23 [24]): 3.5 µM
- LC50 (concentration killing 50% of cells) (NCI-H23 [24]): > 100 µM
- GI50 (NCI-H322M [25]): 2.8 µM
- CC50 (NCI-H322M [25]; [26]): 28.8 µM
